Tests used:
Format in all cases: functional
[1] = system: Cavia porcellus; test: Effect on bleeding time when a dose of 8.0 ug/kg/min was administered to guinea pig
Outline: (§1)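 Male guinea pigs (250–400 g) received continuous iv infusion of compound in 0.9% saline, with vehicle for controls. Template BT was taken 90 min after infusion start under pentobarbital (25 mg/kg ip), with hind limb shaved the day before and a pressure cuff proximal to the site. Each animal's value is the mean of two cuts; mean ± SE, n = 3. The cut-off is 900 s.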

[2] = species: Cavia porcellus; test: In vitro inhibition of ADP induced aggregation in guinea pig platelets
Outline: (§2)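 Guinea pig blood was taken by aortic puncture under pentobarbital into 3.15% citrate (1:10). PRP was adjusted to 4 × 10^5 platelets/μL and prewarmed 2 min at 37 °C with compound, stirred. Aggregation was induced with ADP (0.8–1 μM) and read as the change in light transmittance. IC50 with 95% CI.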

[3] = Dose ratio for dose causing prolongation of bleeding time to 3 times the basel value vs ID50 value of ex-vivo ADP-induced platelet aggregation.
Outline: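 Template bleeding time and ex vivo ADP aggregation measured in male guinea pigs 90 min after starting continuous iv infusion in 0.9% saline. BT(×3) is the dose prolonging BT to 3 times basal. The ratio is BT(×3) dose divided by the ex vivo ID50 dose.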

[4] = species: Cavia porcellus; test: Ex vivo inhibition of ADP induced aggregation in guinea pig platelets
Outline: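 Male guinea pigs (250–400 g) were given a continuous iv infusion in 0.9% saline, with vehicle for controls. At 90 min, citrated blood was drawn from the abdominal aorta under anesthesia and PRP was prepared. Aggregation was induced with submaximal ADP and read by light transmittance. ID50 in μg/kg/min with 95% CI, n = 2–5.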

[5] = system: Cavia porcellus; test: Effect on bleeding time when a dose of 2.5 ug/kg/min was administered to guinea pig; outline: as §1
[6] = system: Cavia porcellus; test: Effect on bleeding time when a dose of 2 ug/kg/min was administered to guinea pig; outline: as §1
[7] = system: Cavia porcellus; test: Effect on bleeding time when a dose of 5 ug/kg/min was administered to guinea pig; outline: as §1
[8] = system: Cavia porcellus; test: Effect on bleeding time when a dose of 10 ug/kg/min was administered to guinea pig; outline: as §1
[9] = system: Cavia porcellus; test: Effect on bleeding time when a dose of 2.2 ug/kg/min was administered to guinea pig; outline: as §1
[10] = system: Cavia porcellus; test: Effect on bleeding time when a dose of 0.9 ug/kg/min was administered to guinea pig; outline: as §1
[11] = system: Cavia porcellus; test: Effect on bleeding time when a dose of 1.4 ug/kg/min was administered to guinea pig; outline: as §1
[12] = system: Cavia porcellus; test: Effect on bleeding time when a dose of 0.2 ug/kg/min was administered to guinea pig; outline: as §1
[13] = species: Cavia porcellus; test: In vitro effect on ADP induced platelet aggregation in guinea pig platelet rich plasma; outline: as §2
[14] = species: Homo sapiens; test: In vitro effect on ADP induced platelet aggregation in human platelet rich plasma
Outline: (§3)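 Human blood was collected into 3.8% citrate (1:10). PRP was adjusted to 3 × 10^5 platelets/μL and preincubated 2 min at 37 °C with compound, stirred at 1000 rpm. ADP (1–10 μM) was then added and light-transmittance aggregometry recorded. IC50 with 95% CI, n = 4.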

[15] = species: Homo sapiens; test: In vitro effect on ADP induced human platelet aggregation; outline: as §3
[16] = species: Homo sapiens; test: In vitro effect on PAF induced human platelet aggregation
Outline: (§4)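 Human citrated (3.8%) PRP adjusted to 3 × 10^5 platelets/μL was stirred and prewarmed 2 min at 37 °C with compound. Submaximal agonist was added (PAF, TRAP or collagen) and aggregation recorded as the change in light transmittance.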

[17] = species: Homo sapiens; test: In vitro effect on TRAP induced human platelet aggregation; outline: as §4
[18] = species: Homo sapiens; test: In vitro effect on collagen induced human platelet aggregation; outline: as §4
[19] = In vitro effect on ADP induced platelet aggregation in monkey platelet rich plasma; conditions: Cercopithecidae
Outline: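 Monkey blood was drawn into 3.8% citrate (1:10). PRP at 3 × 10^5 platelets/μL was warmed 2 min at 37 °C with compound under stirring. Aggregation was triggered by ADP (30–40 μM) and measured by light transmittance. IC50 with 95% CI, n = 4.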

[20] = system: Cavia porcellus; test: Effect on bleeding time when a dose of 5.0 ug/kg/min was administered to guinea pig; outline: as §1
[21] = system: Cavia porcellus; test: Effect on bleeding time when a dose of 6.5 ug/kg/min was administered to guinea pig; outline: as §1
[22] = system: Cavia porcellus; test: Effect on bleeding time when a dose of 9.0 ug/kg/min was administered to guinea pig; outline: as §1
[23] = system: Cavia porcellus; test: Effect on bleeding time when a dose of 4 ug/kg/min was administered to guinea pig; outline: as §1
[24] = system: Cavia porcellus; test: Effect on bleeding time when a dose of 4.0 ug/kg/min was administered to guinea pig; outline: as §1
[25] = system: Cavia porcellus; test: Effect on bleeding time when a dose of 6.0 ug/kg/min was administered to guinea pig; outline: as §1
[26] = system: Cavia porcellus; test: Effect on bleeding time when a dose of 3.0 ug/kg/min was administered to guinea pig; outline: as §1

IC50 [2] [nM]	Structure (SMILES)	Dissociation ratio [3]	ID50 [4] [µg/min/kg]	also measured
190	N=C(N)c1ccc(C(=O)NCC[C@H]2C(=O)N(CC(=O)O)CCN2C(=O)CNC(=O)c2ccc(C(=N)N)cc2)cc1	<9	0.91	BT [1]: 800
37	N=C(N)Nc1ccc(C(=O)NCC[C@H]2C(=O)N(CC(=O)O)CCN2C(=O)CNC(=O)c2ccc(C(=N)N)cc2)cc1	21	0.12	BT [5]: 820; BT [6]: 410
210	N=C(N)c1ccc(C(=O)NCC(=O)N2CCN(CC(=O)O)C(=O)[C@@H]2CCCNC(=O)CCCCN)cc1	>5	0.94	BT [7]: 490
88	N=C(N)NCCCC(=O)NCCC[C@H]1C(=O)N(CC(=O)O)CCN1C(=O)CNC(=O)c1ccc(C(=N)N)cc1	21	0.47	BT [8]: 620
37	N=C(N)c1ccc(C(=O)NCCC[C@H]2C(=O)N(CC(=O)O)CCN2C(=O)CNC(=O)c2ccc(C(=N)N)cc2)cc1	12	0.19	BT [9]: 660
19	N=C(N)Nc1ccc(C(=O)NCCC[C@H]2C(=O)N(CC(=O)O)CCN2C(=O)CNC(=O)c2ccc(C(=N)N)cc2)cc1	16	0.087	BT [10]: 490; BT [11]: >900
12	COc1ccc(C[C@H](NC(=O)c2ccc(C(=N)N)cc2)C(=O)N2CCN(CC(=O)O)C(=O)[C@@H]2CCCCNC(=O)c2ccc(C(=N)N)cc2)cc1	<5	0.041	BT [12]: >900
160	N=C(N)c1ccc(C(=O)NCC(=O)N2CCN(CC(=O)O)C(=O)[C@@H]2CCCNC(=O)CCCCCN)cc1	<12	0.86	BT [8]: 780
	COC(=O)C[C@H]1C(=O)N(CC(=O)O)CCN1C(=O)CNC(=O)c1ccc(C(=N)N)cc1			IC50 [13]: 43 nM; IC50 [14]: 31 nM; IC50 [15]: 31 nM; IC50 [16]: 29 nM; IC50 [17]: 32 nM; IC50 [18]: 31 nM; IC50 [19]: 46 nM
150	N=C(N)c1ccc(C(=O)NCCCC[C@H]2C(=O)N(CC(=O)O)CCN2C(=O)CNC(=O)c2ccc(C(=N)N)cc2)cc1	6	0.79	BT [20]: 620
85	N=C(N)Nc1ccc(C(=O)NC[C@H]2C(=O)N(CC(=O)O)CCN2C(=O)CNC(=O)c2ccc(C(=N)N)cc2)cc1	10	0.66	BT [21]: 660
23	COc1ccc(C[C@H](NC(=O)c2ccc(C(=N)N)cc2)C(=O)N2CCN(CC(=O)O)C(=O)[C@@H]2CCCNC(=O)c2ccc(C(=N)N)cc2)cc1	10	0.021	
97	N=C(N)Nc1ccc(C(=O)NCC[C@H]2C(=O)N(CC(=O)O)CCN2C(=O)CNC(=O)c2ccc(NC(=N)N)cc2)cc1	<10	0.88	BT [22]: 800
57	N=C(N)Cc1ccc(C(=O)NC[C@H]2C(=O)N(CC(=O)O)CCN2C(=O)CNC(=O)c2ccc(C(=N)N)cc2)cc1	<10	0.42	BT [23]: 760
120	N=C(N)c1ccc(C(=O)NCC(=O)N2CCN(CC(=O)O)C(=O)[C@@H]2CNC(=O)c2ccc(C(=N)N)cc2)cc1	<6	0.72	BT [24]: >900
81	N=C(N)c1ccc(C(=O)NCC(=O)N2CCN(CC(=O)O)C(=O)[C@@H]2CCCNC(=O)c2ccc(CCN)cc2)cc1	11	0.56	BT [25]: 860; BT [26]: 270
140	N=C(N)Nc1ccc(C(=O)NCC(=O)N2CCN(CC(=O)O)C(=O)[C@@H]2CNC(=O)c2ccc(NC(=N)N)cc2)cc1	<10	1	BT [8]: 720
67	N=C(N)Cc1ccc(C(=O)NCCC[C@H]2C(=O)N(CC(=O)O)CCN2C(=O)CNC(=O)c2ccc(C(=N)N)cc2)cc1	10	0.41	BT [24]: 620
51	N=C(N)Nc1ccc(C(=O)NCCC[C@H]2C(=O)N(CC(=O)O)CCN2C(=O)CNC(=O)c2ccc(NC(=N)N)cc2)cc1	>33	0.18	BT [25]: 510; IC50 [13]: 51 nM; IC50 [14]: 31 nM; IC50 [15]: 31 nM; IC50 [16]: 30 nM; IC50 [17]: 91 nM; IC50 [18]: 59 nM; IC50 [19]: 79 nM
